Screens from PubChem.
This is a sample that favours compounds with a hit; in the whole collection about 9.8% have one here.
L major viab: Leishmania major promastigote growth inhibition, primary screen; 9% of 200,000 active; inhibition, % at 10 µM; Leishmania major promastigotes, resazurin fluorescence viability; in the data active means inhibition above about 50%;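 further: promastigotes grown with compound for 44 hours at 28 °C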
WT yeast gro inh: growth inhibition of WT strain, primary screen, mitochondrial fusion inhibitor project, WT and mutant strains, chemical genetic; mitochondrial fusion phenotypic screen; inhibition, % at 10 µM; AID 1362, 2008; 2.1% of 190,000 active; in the data active means inhibition above about 58%; tested in S. cerevisiae
PMI act hi M6P: human PMI activators, high substrate, primary screen, biochemical, fluorescence intensity, near-saturating mannose 6-phosphate; coupled PMI enzyme assay, resazurin fluorescence, 20 min; active compounds read high; 1 = untreated enzyme, 0 = substrate-free blank; 0.34% of 190,000 active; AID 1216, 2008; Mannose-6-phosphate isomerase (Homo sapiens), P34949; activation factor at 20 µM;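 active means activation factor of 2 or more at 20 µM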
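Test system: human phosphomannose isomerase with PGI, G6PDH, diaphorase coupling enzymes; Amount: PMI at 15 ng/mL final; Reagent: Mannose-6-phosphate 1.0 mM (near-saturating) plus 0.22 mM NADP+; Timing: 20 min, room temperature; Technique: resorufin fluorescence at Ex 544/Em 590 nm; Dosing: 20 µM single dose.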
Rad51 HR inh: human RAD51 strand exchange inhibitors, primary screen, biochemical, fluorescence; hRad51 DNA strand exchange, fluorescence dequenching; inhibition, % at 10 µM; 0.085% of 200,000 active; AID 1385, 2008;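 active means inhibition above 40% at the single screening dose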;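 further: 0% = DMSO control wells and 100% = blanks with heterologous ssDNA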
Target sequence (Q06609 whole entry, looked up): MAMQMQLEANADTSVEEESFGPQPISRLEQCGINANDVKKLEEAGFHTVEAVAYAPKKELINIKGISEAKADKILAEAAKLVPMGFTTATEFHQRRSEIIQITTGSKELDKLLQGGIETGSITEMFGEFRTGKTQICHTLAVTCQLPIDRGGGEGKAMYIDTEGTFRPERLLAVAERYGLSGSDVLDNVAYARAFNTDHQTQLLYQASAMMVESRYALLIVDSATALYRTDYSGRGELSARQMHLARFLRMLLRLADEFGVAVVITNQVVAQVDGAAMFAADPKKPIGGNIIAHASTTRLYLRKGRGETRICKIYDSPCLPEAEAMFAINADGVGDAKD
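Read-out basis: percent inhibition relative to plate controls and blanks / Assay system: human Rad51 nucleoprotein filaments preassembled on unlabelled ssDNA / Timing: filaments 15 min 37 °C, then compound 30 min / Control set: per-plate controls and blanks / Technique: fluorescence dequenching at 485/520 nm / Compound: 10 µM final, single point / Also added: Fluorescein- and BHQ1-tagged 47-mer duplex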
PMI activator: activators of human PMI, primary screen, biochemical, fluorescence intensity, near-Km mannose 6-phosphate; AID 1214, 2008; purified human PMI, coupled resazurin fluorescence, 20 min; active compounds read high; 1 = vehicle control, 0 substrate-free wells; 0.005% of 190,000 active; activation factor at 20 µM;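 active means activation factor of 2 or more at 20 µM, relative to plate controls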
Calpain2 inh: inhibitors of pig calpain II, primary screen, biochemical, fluorogenic peptide substrate, 1536-well. purified calpain II, 30 min. AID 1236, 2008. 0.37% of 220,000 active. inhibition, % at 16 µM;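 active means inhibition above about 50%, limit read from the data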
* hit, by the source's call; i = inactive; . = no result given.

SMILES	L major viab	WT yeast gro inh	PMI act hi M6P	Rad51 HR inh	PMI activator	Calpain2 inh
COCC(C)n1c(SCC(=O)NC(=O)Nc2ccc3c(c2)OCCO3)nc2ccccc2c1=O (stereo not drawn)	85*	16	0.8	-2	0.8	-33
CCOC(=O)CSCC(=O)N1N=C(c2cccs2)CC1c1ccc(F)cc1 (stereo not drawn)	11	-8	1.1	0	1	18
Cc1ccc(-n2nnnc2-c2ccccc2)cc1	-4	19	1.1	0	1.3	40
Fc1ccc(-n2nnc(-c3nccs3)n2)cc1	-3	17	0.9	8	0.9	3
CN(C)CCCOc1cccc(Oc2ccccc2)c1	99*	-14	1	-15	1	8
O=C(C1=C[C@H](C2CC2)C[C@H](OCCCCO)O1)N1CCN(Cc2ccccc2)CC1	-1	5	0.9	-3	0.9	2
O=C(/C=C/c1cccc(F)c1)N1CCN(c2ncccn2)CC1	-10	2	0.9	3	0.9	-12
CCc1sc(NC(=O)CCC(=O)O)nc1-c1cc2ccccc2oc1=O	0	-8	1.1	.	1.2	6
COc1ccc(-n2cnnc2SCC(=O)Nc2cc(C(C)(C)C)nn2-c2ccccc2)cc1	4	.	1.1	-3	0.9	22
COc1ccc(NC(=O)CN(C)CC(=O)Nc2ccccc2SC)cc1Cl	7	0	1	0	0.9	2
O=C(C1=C[C@@H]2[C@H]3C(=O)N(c4ccccc4Cl)C(=O)[C@H]3[C@@H](C(=O)c3ccc(Cl)cc3)N2C=C1)c1ccccc1	-2	-3	1.1	-28	1.3	-69
N#Cc1ccc(/C=N/N=C(N)N)cc1	79*	-5	1.1	0	1	-11
Oc1cccc(/C=N/Nc2cc(N3CCCC3)nc(N3CCCC3)n2)c1	97*	37	0.4	-1	0.6	-44
O=C(/C=C(\c1ccccc1)n1cncn1)c1ccccc1	7	-10	1	.	1	3
CCOc1ccc(C2C(C#N)=C(N)N(c3sc4c(c3C#N)CCCC4)C3=C2C(=O)CCC3)cc1 (stereo not drawn)	57*	23	0.7	-8	0.9	4
CCn1c(NCc2cc(Cl)ccc2O)nc2ccccc21	.	.	.	-8	.	-10
O=C(OCC(=O)N1CCc2ccccc21)c1c2c(nc3ccccc13)CCCCC2	91*	34	0.8	8	0.8	-20
CC(=O)N1CCC2(CC1)C/C(=N\NC(=S)Nc1ccc(C)cc1)c1cc(O)ccc1O2	0	6	0.9	20	0.8	-141
NC(=O)C1(N2CCCCC2)CCN(S(=O)(=O)c2cc(Cl)sc2Cl)CC1	.	.	.	-1	.	-1
COc1ccc(-c2csc3nc(C)nc(N4CCC(C)CC4)c23)cc1OC	90*	63*	0.9	4	1	-7
Cc1ccc2nc(N(CCCN(C)C)C(=O)c3cc4ccccc4oc3=O)sc2c1	67*	7	1.1	3	1.1	7
CCOc1c2ccc(C(=O)NCc3ccccc3OC)cc2nn1CC	-3	0	1.1	-2	1.1	i
CC(C)(C)NC(=S)NCc1ccncc1	1	1	1.1	.	1	-14
Cc1c(-c2cccc(Cl)c2)nc2ccccc2c1C(=O)OC/C(O)=C(\C#N)c1nc2ccccc2[nH]1	2	-18	1	-62	1.1	-80
CCC(=O)c1ccc(OCC(O)CN2CCN(C(c3ccccc3)c3ccccc3)CC2)cc1 (stereo not drawn)	60*	18	0.9	0	0.8	-5
SMILES	L major viab	WT yeast gro inh	PMI act hi M6P	Rad51 HR inh	PMI activator	Calpain2 inh
CN1c2ccccc2C(C)(C)C12CC(c1ccc(Cl)c(S(=O)(=O)N3CCCC3)c1)=NO2 (stereo not drawn)	69*	-28	0.9	1	0.9	0
N#Cc1ccccc1CSc1ccc(-c2nc3ccccc3[nH]2)cn1	22	1	0.9	4	0.9	11
O=C(Nc1nnc(-c2ccncc2)o1)c1ccc(Br)s1	14	13	1.2	-12	1.2	36
COC(=O)c1[nH]c(C)c(/C(O)=C2\C(=O)C(=O)N(CCN3CCOCC3)C2c2ccc(C)o2)c1C (stereo not drawn)	.	.	.	11	.	3
O=C(CN1CCN(c2ccc(C(F)(F)F)cn2)CC1)Nc1ccc2c(c1)OCO2	.	.	.	.	.	9
Cc1ccccc1OCc1nc2ccccc2c(=O)n1/N=C/c1cn[nH]c1-c1ccc(Br)cc1	5	-2	0.8	5	0.9	14
CNC(=O)c1cc(Nc2nnc(-c3ccc(O)cc3)c3ccccc23)ccc1OC	-2	-3	1	7	1	-17
C=C1/C(=C\C=C2/CCC[C@]3(C)[C@@H]([C@H](C)CCCC(C)(C)O)CC[C@@H]23)C[C@@H](O)C[C@@H]1O	.	94*	0.8	-2	0.8	14
CN(C)CCCOc1ccc2c(c1)Sc1ccccc1CC2=O	100*	0	0.5	3	1	-50
COCCn1c(C)cc(C(=O)COC(=O)c2ccc([N+](=O)[O-])o2)c1C	75*	34	0.9	1	1.1	-15
Nc1nc(SCC(=O)Nc2ccc3c(c2)CCC3)n[nH]1	-3	-16	1.1	0	1	-10
CCOC(=O)C1(CCCc2ccccc2)CCN(C(=O)Cc2nonc2C)CC1	21	14	1	.	0.9	13
O=C(CCc1ccc(S(=O)(=O)N2CCOCC2)cc1)Nc1nc(COc2ccccc2)cs1	96*	0	0.9	.	0.9	20
CN(Cc1nc(Cc2cccc(C(F)(F)F)c2)no1)C1CC(C)(C)NC(C)(C)C1	5	-3	1.1	-13	1	-17
Cc1ccc(C)c(-n2[nH]c3c4c(ccc3c2=O)C(=O)c2ccccc2C4=O)c1	11	67*	0.4	-4	0.9	-20
COc1ccc(-c2csc3nc(-c4cccnc4)nc(Cl)c23)cc1OC	54*	63*	0.8	-1	0.8	6
O=C(NCc1ccccn1)C1CCN(Cc2cccc(OCc3ccccc3)c2)CC1	100*	-1	1.2	.	1.2	-5
